# Hits are enriched below; roughly 2.4% of the tested compounds scored in any of these assays.
# EBV gp42 inh = EBV gp42 inhibition; actives 0.42% (n = 220,000); Fluorescence polarization binding assay, mP read-out; AID 1085; inhibition, % (tested at 21.74 µM); in the data active means inhibition above about 50%
# MEX-5 binding = C. elegans MEX-5 TCR-2 RNA binding activity | MEX-5/FITC-TCR2 RNA binding, fluorescence polarization; stronger effect = lower value | activity score (negative = inhibition of binding), % at 10 µM | actives 0.38% (n = 300,000) | AID 1832;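 active means inhibition past about -25% in most replicates, and total fluorescence under double the plate's negative control median, limit read from the data; inconclusive means replicates evenly split on the limit, or fluorescence at least double controls; inactive means too little inhibition in most replicates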;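 further: 0% = DMSO and -100% = 5 µM competing unlabeled TCR2 RNA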
# LANA-H2A inh = blocks KSHV LANA binding to histone H2A/H2B; Q9QR71; cell-free LANA-H2A/H2B peptide, fluorescence polarization; inhibition, % (test concentration not listed); actives 0.6% (n = 320,000); in the data active means inhibition mostly above about 10%, no sharp cut-off; inactive means mostly below about 6.7%
# Target sequence (Q9QR71 whole entry, looked up): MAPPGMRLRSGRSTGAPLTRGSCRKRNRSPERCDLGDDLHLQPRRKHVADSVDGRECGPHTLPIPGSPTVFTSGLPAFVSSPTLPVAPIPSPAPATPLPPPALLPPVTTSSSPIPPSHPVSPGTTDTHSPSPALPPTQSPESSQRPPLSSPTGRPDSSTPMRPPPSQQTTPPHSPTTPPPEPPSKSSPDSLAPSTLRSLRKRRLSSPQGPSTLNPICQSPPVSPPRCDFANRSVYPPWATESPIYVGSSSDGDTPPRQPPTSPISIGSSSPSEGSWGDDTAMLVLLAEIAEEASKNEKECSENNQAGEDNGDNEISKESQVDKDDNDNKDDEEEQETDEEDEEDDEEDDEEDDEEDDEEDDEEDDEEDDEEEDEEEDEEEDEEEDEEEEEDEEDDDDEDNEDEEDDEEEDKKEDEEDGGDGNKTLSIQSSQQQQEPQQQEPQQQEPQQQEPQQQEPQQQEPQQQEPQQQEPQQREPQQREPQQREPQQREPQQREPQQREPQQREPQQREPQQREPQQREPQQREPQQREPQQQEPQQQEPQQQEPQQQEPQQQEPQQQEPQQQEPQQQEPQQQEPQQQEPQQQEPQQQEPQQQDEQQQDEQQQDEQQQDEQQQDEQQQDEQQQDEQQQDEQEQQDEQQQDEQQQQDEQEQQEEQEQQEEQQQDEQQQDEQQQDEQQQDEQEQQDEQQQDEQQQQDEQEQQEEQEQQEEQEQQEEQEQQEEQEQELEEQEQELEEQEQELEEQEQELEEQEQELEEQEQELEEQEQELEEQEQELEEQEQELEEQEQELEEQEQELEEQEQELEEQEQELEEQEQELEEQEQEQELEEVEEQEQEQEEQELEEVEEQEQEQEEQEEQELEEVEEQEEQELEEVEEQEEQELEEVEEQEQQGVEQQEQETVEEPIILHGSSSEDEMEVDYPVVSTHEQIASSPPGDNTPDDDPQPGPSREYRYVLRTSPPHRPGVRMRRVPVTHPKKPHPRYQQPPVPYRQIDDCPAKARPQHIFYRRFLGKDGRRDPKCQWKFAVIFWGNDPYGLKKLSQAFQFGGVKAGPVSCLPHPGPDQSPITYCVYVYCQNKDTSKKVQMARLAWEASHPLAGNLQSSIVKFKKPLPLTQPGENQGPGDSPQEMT
# Runt-SMMHC FRET = Runt domain-CBFb-SMMHC interaction inhibition. Q01196+Q13951. Cerulean-Runt/Venus-CBFb-SMMHC FRET ratio 530/480, 1 h. inhibition, % at 20 µM. actives 0.74% (n = 220,000). AID 1434;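 active means mean inhibition across duplicate retests at 20 µM reaching about 50%, limit read from the data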;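 further: 0% = DMSO wells and 100% = wells with excess untagged CBFb-SMMHC; inhibitors lower the FRET ratio by blocking Runt binding to CBFb-SMMHC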
# RanGTP-Imp inh = inhibitors of RanGTP-importin-beta interaction, primary screen, biochemical, FRET, CFP-Ran, YFP-importin-beta, homogeneous | cell-free CFP-Ran/YFP-importin-beta FRET ratio | inhibition, % (concentration not given with the values) | actives 1.1% (n = 300,000) | AID 2216;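 active means more than half of the replicate wells show a fall in the fluorescence ratio signal beyond about 16%, limit read from the data, passing the limit was not always enough; inconclusive means exactly half of the replicate wells pass the set limit; inactive means fewer than half of replicates pass the limit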;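 further: 0% = DMSO wells and 100% = Ran loaded with GDP instead of GTP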
# Runt-CBFb FRET = inhibitors of human RUNX1 Runt domain binding to CBFb | Q01196+Q13951 | Cerulean-Runt/Venus-CBFb FRET ratio 530/480, 1 h | AID 1496 | inhibition, % at 20 µM | actives 0.46% (n = 220,000);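 active means inhibition over about 50% at 20 µM in the single-dose screen, limit read from the data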;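 further: 0% = DMSO wells and 100% = excess unlabeled CBFb competitor control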
#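 test system = Cerulean-Runt domain fusion protein, energy donor | probe or stimulus = Venus-CBFb binding partner, 100 nM | incubation = two 1 h room-temperature incubations shielded from light | detection = fluorescence energy transfer, 422 nm excitation, 530/480 nm emission | measure = loss of energy transfer signal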
# Starred values were filed as active, the others as inactive; u = inconclusive; x = not tested or not shown; ! = not confirmed by another sample.
SMILES,EBV gp42 inh,MEX-5 binding,LANA-H2A inh,Runt-SMMHC FRET,RanGTP-Imp inh,Runt-CBFb FRET
Cc1nc2ccc(NC(=O)CS(=O)(=O)c3ccccc3)cc2s1,x,2.4,-0.4,x,-0.9,x
COC(=O)c1ccc(C(=O)OC)c(NC(=O)CN(c2ccccc2)S(=O)(=O)N(C)C)c1,-3.2,0.3,5.8,-3.2,5.4,-4.9
COC(=O)c1c(NC(=O)c2ccco2)sc2c1CCC2,12.9,2.6,-3.4,0.2,4.0,1.5
NC(=O)CC(NC(=O)c1cccc(Br)c1)c1ccc(NC2CCN(Cc3ccccc3)CC2)c([N+](=O)[O-])c1 (stereo not drawn),x,0.8,-5.5,x,-5.5,x
O=C(NCC1CCCO1)c1cccc(S(=O)(=O)NCc2ccccc2)c1 (stereo not drawn),3.8,-4.4,-3.5,-3.6,-2.5,0.2
COc1ccc(CCNC(=O)c2cc3c(=O)n4ccccc4nc3n(CCN3CCOCC3)c2=N)cc1,x,-2.2,-0.9,x,24.7*,x
COc1ccc(/C=c2\s/c(=C(/C#N)C(=O)NCc3ccco3)n(-c3ccccc3)c2=O)cc1,-72.6,-10.8,1.0,-126.2,82.9*,-154.2
CO/N=C/CC(=O)c1ccc([N+](=O)[O-])c(CS(=O)(=O)c2ccc(Cl)cc2)c1,x,-0.5,-3.8,x,-4.9,x
Oc1c(C=Nc2cccc3cccnc23)sc2ccccc12,-16.8,4.1,-6.3,18.1,39.2*,34.6
CN1N=C(C(=O)Nc2ccc3c(c2)CCC3)CCC1=O,-17.8,-1.7,3.1,1.6,1.2,-1.8
CCOC(=O)N1CCN(c2c(N3CCN(c4ccc(OC)cc4)CC3)c(=O)c2=O)CC1,-17.0,0.9,7.9,4.4,-1.9,3.0
CC(C)CCN(C(=S)NC(=O)C1CCCCC1)c1c(N)n(Cc2ccccc2)c(=O)[nH]c1=O,0.2,0.6,-0.4,-3.0,-1.1,1.9
CCn1c(SC(C)C(=O)O)nc2sc3c(c2c1=O)CCC3 (stereo not drawn),51.6*,x,1.3,-1.3,x,-0.4
COc1ccc2c(c1OC)C(=O)OC2C1c2c(cc3c(c2OC)OCO3)CCN1C (stereo not drawn),-8.0,-1.5,5.3*!,2.1,-3.0,-1.7
CCN(CC)C(=O)CSc1ccc(C(F)(F)F)cc1[N+](=O)[O-],5.1,-3.3,-0.5,3.6,-3.6,-2.8
CCN(CC)c1ccc2c(C)c(CO)c(=O)oc2c1,2.9,0.1,-3.3,85.9*,131.5*,20.8
CCSc1ccc(-c2nn(-c3ccccc3)cc2/C=C(/C#N)C(=O)NC)cc1,-29.1,x,0.2,59.6*,x,8.5
Oc1ccc(Nc2nc(-c3ccc4ccccc4c3)cs2)cc1,-4.0,-0.9,-3.4,-6.9,-5.2,8.6
COc1ccc2nccc(/C=C/c3ccnc4ccc(OC)cc34)c2c1,1.0,1.0,-5.1,81.7*,61.5*,-0.3
Cc1ccc(C(=O)COC(=O)CSc2cccc3cccnc23)c(C)c1,x,0.9,16.7*,x,0.5,x
CN1C=CC2=C(C#N)C(N)C(C#N)(C#N)[C@H](c3ccccc3)[C@H]2C1 (stereo partly drawn),9.1,u,10.9,79.4*,64.1*,66.4*
CN1CCN(c2nc3ccccn3c(=O)c2/C=C(\C#N)S(=O)(=O)c2ccc(Cl)cc2)CC1,3.3,-0.1,-0.3,4.8,96.7*,0.0
CCOc1cc(C2C3=C(CCCC3=O)N(C)C3=C2C(=O)CCC3)cc(Cl)c1O,8.2,-2.3,5.5,49.6,6.4,14.4
O=C(NCC(c1ccco1)N1CCCCC1)c1cccnc1 (stereo not drawn),x,x,1.0,x,x,x
Cc1ccc(NC(=O)c2ccc(-n3cncn3)c([N+](=O)[O-])c2)cc1,-14.7,1.2,-2.9,-2.2,26.0*,-1.2
CC(C)N1CCc2c(sc(NC(=O)Cc3ccccc3)c2C(N)=O)C1,x,0.1,5.7,x,139.8*,x
O=C(CN(Cc1ccccc1)S(=O)(=O)c1ccc2c(c1)OCCO2)Nc1ccc2c(c1)OCCO2,-8.8,1.7,-16.1,18.5,-2.6,2.5
COC(=O)c1ccc(C(=O)OC)c(NC(=S)N2CCCC(C)C2)c1 (stereo not drawn),-9.1,-0.1,1.0,34.1,54.0*,17.0
O=c1[nH]c(N/N=C/c2ccc(O)cc2)nc2ccccc12,4.1,-2.1,8.2,38.7,-0.5,45.4

# Bioassay records deposited in PubChem by several laboratories.
